Laboratory results taken from ChEMBL document CHEMBL4130405, “Iridoid Glycosides from the Twigs of Sambucus williamsii var. coreana and Their Biological Activities” (J Nat Prod, 2017).

Tested on: A549
Test: Cytotoxicity against human A549 cells after 48 hrs by SRB assay
Assay type: functional, cell-based
Details: A549, 48 h
Outline: (§1)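 Cells from ATCC were seeded and left 24 h at 37 °C under 5% CO2. Attached cells were then exposed for 48 h to serial dilutions of 30, 10, 3, 1, 0.3 and 0.1 μM. Cells were fixed with cold 10% TCA at 4 °C for 1 h and stained with 0.4% SRB for 30 min at room temperature. Dye was solubilized in 10 mM Tris base (pH 10.5) and absorbance read at 520 nm. Etoposide served as positive control. IC50 is the mean ± SD of three independent experiments.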
For `CC(C)CC(=O)O[C@@H]1OC=C(CO[C@@H]2O[C@H](CO)[C@@H](O)[C@H](O)[C@H]2O)[C@H]2C[C@H](O)[C@](O)(CO)[C@@H]12`, the IC50 was > 10 µM. `COc1cc([C@@H]2c3cc4c(cc3[C@@H](O[C@@H]3O[C@@H]5CO[C@@H](C)O[C@H]5[C@H](O)[C@H]3O)[C@H]3COC(=O)[C@H]23)OCO4)cc(OC)c1O` [ETOPOSIDE] showed an IC50 of 1.1 µM. For `CC(=O)OC[C@@]1(O)CC[C@@H]2C(CO[C@@H]3O[C@H](CO)[C@@H](O)[C@H](O)[C@H]3OC(=O)/C=C/c3ccc(O)cc3)=CO[C@@H](OC(=O)CC(C)C)[C@@H]21`, the IC50 was > 10 µM. In the case of `CC(=O)OC[C@@]1(O)CC[C@@H]2C(CO[C@@H]3O[C@H](CO)[C@@H](O)[C@H](O)[C@H]3OC(=O)/C=C\c3ccc(O)cc3)=CO[C@@H](OC(=O)CC(C)C)[C@@H]21`, the IC50 is reported as > 10 µM.

Tested on: BT-549
Test: Cytotoxicity against human BT549 cells after 48 hrs by SRB assay
Assay type: functional, cell-based
Details: BT-549, 48 h
Outline: as §1
For `CC(C)CC(=O)O[C@@H]1OC=C(CO[C@@H]2O[C@H](CO)[C@@H](O)[C@H](O)[C@H]2O)[C@H]2C[C@H](O)[C@](O)(CO)[C@@H]12`, the IC50 was > 10 µM. `COc1cc([C@@H]2c3cc4c(cc3[C@@H](O[C@@H]3O[C@@H]5CO[C@@H](C)O[C@H]5[C@H](O)[C@H]3O)[C@H]3COC(=O)[C@H]23)OCO4)cc(OC)c1O` [ETOPOSIDE] showed an IC50 of 1 µM. With `CC(=O)OC[C@@]1(O)CC[C@@H]2C(CO[C@@H]3O[C@H](CO)[C@@H](O)[C@H](O)[C@H]3OC(=O)/C=C/c3ccc(O)cc3)=CO[C@@H](OC(=O)CC(C)C)[C@@H]21` the IC50 was > 10 µM. Compound `CC(=O)OC[C@@]1(O)CC[C@@H]2C(CO[C@@H]3O[C@H](CO)[C@@H](O)[C@H](O)[C@H]3OC(=O)/C=C\c3ccc(O)cc3)=CO[C@@H](OC(=O)CC(C)C)[C@@H]21` has an IC50 of 4 µM.

Tested on: not listed separately
Test: Cytotoxicity against rat C6 cells assessed as cell viability at 20 uM after 24 hrs by MTT assay relative to control
Assay type: cell-based
Details: read-out: Activity
Outline: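 C6 glioma cells were kept in DMEM with 10% FBS and seeded at 1 × 10^5 cells/well. After 24 h, cells were treated with 20 μM compound in DMEM with 2% FBS for 24 h. MTT reagent was added for 1 h at 37 °C, formazan dissolved in DMSO and absorbance read at 570 nm. Results are percent, mean ± SD of three independent experiments.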
Compound `CCCCC/C=C/C(=O)CCc1ccc(O)c(OC)c1` [SHOGAOL] has a viability at 24 h, 20 µM of 98.8%. Work on `CC(C)CC(=O)O[C@@H]1OC=C(CO[C@@H]2O[C@H](CO)[C@@H](O)[C@H](O)[C@H]2O)[C@H]2C[C@H](O)[C@](O)(CO)[C@@H]12` yielded a viability at 24 h, 20 µM of 116%. For `CC(=O)OC[C@@]1(O)CC[C@@H]2C(CO[C@@H]3O[C@H](CO)[C@@H](O)[C@H](O)[C@H]3OC(=O)/C=C/c3ccc(O)cc3)=CO[C@@H](OC(=O)CC(C)C)[C@@H]21`, the viability at 24 h, 20 µM was 120%. Work on `CC(=O)OC[C@@]1(O)CC[C@@H]2C(CO[C@@H]3O[C@H](CO)[C@@H](O)[C@H](O)[C@H]3OC(=O)/C=C\c3ccc(O)cc3)=CO[C@@H](OC(=O)CC(C)C)[C@@H]21` yielded a viability at 24 h, 20 µM of 104%.

Tested on: SK-OV-3
Test: Cytotoxicity against human SKOV3 cells after 48 hrs by SRB assay
Assay type: functional, cell-based
Details: SK-OV-3, 48 h
Outline: as §1
For `CC(C)CC(=O)O[C@@H]1OC=C(CO[C@@H]2O[C@H](CO)[C@@H](O)[C@H](O)[C@H]2O)[C@H]2C[C@H](O)[C@](O)(CO)[C@@H]12`, the IC50 was > 10 µM. Work on `COc1cc([C@@H]2c3cc4c(cc3[C@@H](O[C@@H]3O[C@@H]5CO[C@@H](C)O[C@H]5[C@H](O)[C@H]3O)[C@H]3COC(=O)[C@H]23)OCO4)cc(OC)c1O` [ETOPOSIDE] yielded an IC50 of 2.9 µM. With `CC(=O)OC[C@@]1(O)CC[C@@H]2C(CO[C@@H]3O[C@H](CO)[C@@H](O)[C@H](O)[C@H]3OC(=O)/C=C/c3ccc(O)cc3)=CO[C@@H](OC(=O)CC(C)C)[C@@H]21` the IC50 was > 10 µM. Work on `CC(=O)OC[C@@]1(O)CC[C@@H]2C(CO[C@@H]3O[C@H](CO)[C@@H](O)[C@H](O)[C@H]3OC(=O)/C=C\c3ccc(O)cc3)=CO[C@@H](OC(=O)CC(C)C)[C@@H]21` yielded an IC50 of 7.5 µM.

Tested on: not listed separately
Test: Cytotoxicity against mouse BV2 cells assessed as cell viability at 20 uM by MTT assay relative to control
Assay type: cell-based, BV-2
Details: read-out: Activity
Outline: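 Viability of LPS-activated BV-2 cells was measured after 24 h treatment with 20 μM compound. Read-out was MTT, expressed as percent. Values are means ± SD of three independent experiments.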
With `CNC(=N)NCCC[C@H](N)C(=O)O` [TILARGININE] the viability at 20 µM was 120%. Work on `CC(C)CC(=O)O[C@@H]1OC=C(CO[C@@H]2O[C@H](CO)[C@@H](O)[C@H](O)[C@H]2O)[C@H]2C[C@H](O)[C@](O)(CO)[C@@H]12` yielded a viability at 20 µM of 103%. With `CC(=O)OC[C@@]1(O)CC[C@@H]2C(CO[C@@H]3O[C@H](CO)[C@@H](O)[C@H](O)[C@H]3OC(=O)/C=C/c3ccc(O)cc3)=CO[C@@H](OC(=O)CC(C)C)[C@@H]21` the viability at 20 µM was 143%. `CC(=O)OC[C@@]1(O)CC[C@@H]2C(CO[C@@H]3O[C@H](CO)[C@@H](O)[C@H](O)[C@H]3OC(=O)/C=C\c3ccc(O)cc3)=CO[C@@H](OC(=O)CC(C)C)[C@@H]21` gave a viability at 20 µM of 130%.

Tested on: SK-MEL-2
Test: Cytotoxicity against human SK-MEL-2 cells after 48 hrs by SRB assay
Assay type: functional, cell-based
Details: SK-MEL-2, 48 h
Outline: as §1
With `CC(C)CC(=O)O[C@@H]1OC=C(CO[C@@H]2O[C@H](CO)[C@@H](O)[C@H](O)[C@H]2O)[C@H]2C[C@H](O)[C@](O)(CO)[C@@H]12` the IC50 was > 10 µM. Compound `COc1cc([C@@H]2c3cc4c(cc3[C@@H](O[C@@H]3O[C@@H]5CO[C@@H](C)O[C@H]5[C@H](O)[C@H]3O)[C@H]3COC(=O)[C@H]23)OCO4)cc(OC)c1O` [ETOPOSIDE] has an IC50 of 0.2 µM. In the case of `CC(=O)OC[C@@]1(O)CC[C@@H]2C(CO[C@@H]3O[C@H](CO)[C@@H](O)[C@H](O)[C@H]3OC(=O)/C=C/c3ccc(O)cc3)=CO[C@@H](OC(=O)CC(C)C)[C@@H]21`, the IC50 is reported as > 10 µM. `CC(=O)OC[C@@]1(O)CC[C@@H]2C(CO[C@@H]3O[C@H](CO)[C@@H](O)[C@H](O)[C@H]3OC(=O)/C=C\c3ccc(O)cc3)=CO[C@@H](OC(=O)CC(C)C)[C@@H]21` showed an IC50 of 5.2 µM.

Tested on: C6
Test: Induction of NGF secretion in rat C6 cells at 20 uM after 24 hrs by ELISA relative to control
Assay type: functional
Details: not given
Outline: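 C6 glioma cells were seeded at 1 × 10^5 cells/well in DMEM with 10% FBS. After 24 h, cells were exposed to 20 μM compound in DMEM with 2% FBS for 24 h. NGF secreted into the conditioned medium was measured by ELISA as percent of untreated control (100%). 6-Shogaol served as positive control. Data are mean ± SD of three independent experiments in triplicate.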
For `CCCCC/C=C/C(=O)CCc1ccc(O)c(OC)c1` [SHOGAOL], the Activity was 146.3%. In the case of `CC(C)CC(=O)O[C@@H]1OC=C(CO[C@@H]2O[C@H](CO)[C@@H](O)[C@H](O)[C@H]2O)[C@H]2C[C@H](O)[C@](O)(CO)[C@@H]12`, the Activity is reported as 107.4%. `CC(=O)OC[C@@]1(O)CC[C@@H]2C(CO[C@@H]3O[C@H](CO)[C@@H](O)[C@H](O)[C@H]3OC(=O)/C=C/c3ccc(O)cc3)=CO[C@@H](OC(=O)CC(C)C)[C@@H]21` gave an Activity of 158.7%. `CC(=O)OC[C@@]1(O)CC[C@@H]2C(CO[C@@H]3O[C@H](CO)[C@@H](O)[C@H](O)[C@H]3OC(=O)/C=C\c3ccc(O)cc3)=CO[C@@H](OC(=O)CC(C)C)[C@@H]21` gave an Activity of 134.1%.

Tested on: BV-2
Test: Antineuroinflammatory activity in mouse BV2 cells assessed as inhibition of LPS-induced nitric oxide production pretreated for 30 mins followed by LPS-stimulation after 24 hrs by Griess assay
Assay type: functional, cell-based
Details: not given
Outline: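 BV-2 microglia were pretreated with compound for 30 min, then stimulated with LPS (100 ng/mL) for 24 h. Nitrite in the supernatant was mixed with an equal volume of Griess reagent (1% sulfanilamide, 0.1% naphthylethylenediamine in 5% phosphoric acid) for 10 min and read at 570 nm. Values were quantified against a sodium nitrite standard curve. L-NMMA served as positive control. IC50 is the concentration giving 50% inhibition of NO production; three independent experiments.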
With `CNC(=N)NCCC[C@H](N)C(=O)O` [TILARGININE] the IC50 was 13.2 µM. For `CC(C)CC(=O)O[C@@H]1OC=C(CO[C@@H]2O[C@H](CO)[C@@H](O)[C@H](O)[C@H]2O)[C@H]2C[C@H](O)[C@](O)(CO)[C@@H]12`, the IC50 was 112 µM. `CC(=O)OC[C@@]1(O)CC[C@@H]2C(CO[C@@H]3O[C@H](CO)[C@@H](O)[C@H](O)[C@H]3OC(=O)/C=C/c3ccc(O)cc3)=CO[C@@H](OC(=O)CC(C)C)[C@@H]21` showed an IC50 of 29.8 µM. With `CC(=O)OC[C@@]1(O)CC[C@@H]2C(CO[C@@H]3O[C@H](CO)[C@@H](O)[C@H](O)[C@H]3OC(=O)/C=C\c3ccc(O)cc3)=CO[C@@H](OC(=O)CC(C)C)[C@@H]21` the IC50 was 1.2 to 1.22 µM.
